A selection: hits, their analogues and other compounds. The true share with any hit is near 3.9%.
APP 5'UTR act: activators of APP 5'UTR luciferase reporter, primary screen, SH-SY5Y cells; SH-SY5Y APP 5'UTR luciferase reporter, luminescence; zero percent = DMSO vehicle wells; activation, % at 2 µM; 190,000 compounds, 1% hits;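 active = activation above a set limit, based on mean plus 3 SD of controls, cut at about 140% in these data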
STAT1 inh: STAT1 signaling inhibitors, primary screen, cell-based, HTS, luciferase reporter. NIH 3T3 STAT1-luciferase reporter, IFN-gamma, luminescence. inhibition, % at 5.5 µM. 200,000 compounds, 0.35% hits;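 active = inhibition above a set limit, the mean inhibition across all tested compounds plus 3 SD, cut at about 34% in these data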;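 also: 0% = IFN-gamma with DMSO and 100% = IFN-gamma with 300 µM nifuroxazide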
STAT3 act: IL-6 driven STAT3 reporter potentiators, primary screen, U3A cells, luciferase, luminescence, MLSCN library. 190,000 compounds, 0.91% hits. AID 871, 2007. activation (% of control), % at 5.6 µM. IL-6 STAT3-luciferase reporter; 100% = signal with IL-6 EC80 alone;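 active = activation above the screen-wide mean of compound activation plus 3 SD, cut at about 130% in these data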;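 also: 0% = background luminescence of wells with medium and substrate only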
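Material: STAT3-luciferase reporter U3A cells. Controls: IL-6-treated wells, 100% activation. Read-out: % activation versus median of IL-6-stimulated wells. Probe or stimulus: IL-6 stimulus at 33 ng/mL final. Timing: compound 1 h, then IL-6 6 h at 37 °C. Signal: reporter luminescence signal.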
Pf gamet viab: late stage P. falciparum gametocyte viability inhibitors, primary screen, ATP luminescence, HTS. P. falciparum stage V gametocytes, 24 h. inhibition, % at 10.9 µM. 150,000 compounds, 0.065% hits;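 active = inhibition above the mean plus 3 SD of compounds within the control limits, set per campaign, cut at about 38% in these data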;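 also: 0% = DMSO wells and 100% = medium only without gametocytes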
STAT1 activator: STAT1 signaling activators, primary screen, cell-based, HTS, luciferase reporter; activation (% of control), % at 5.5 µM; AID 932, 2007; NIH 3T3 STAT1-luciferase reporter, IFN-gamma, luminescence; 100% = IFN-gamma alone, no compound; 200,000 compounds, 2.6% hits;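 active = activation above the screen-wide mean activation plus 3 SD, cut at about 130% in these data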;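 also: raw ratio to IFN-gamma control signal so 100% means no change and 0% no light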
NF-kB neuron act: activators of NF-kB expression in neurons, primary screen, cell-based, HTS | human neuronal cells, NF-kB reporter expression; hits give high values | fold change at 12.5 µM | 190,000 compounds, 1.6% hits | AID 1239, 2008; in the data active = fold change above about 3.3
* hit, by the source's call; nt = no result given.

SMILES	APP 5'UTR act	STAT1 inh	STAT3 act	Pf gamet viab	STAT1 activator	NF-kB neuron act
C/C(=N\N1CCN(c2ccccc2)CC1)c1ccncc1	11	-7	85	9	107	1.4
N#C/C(C(=O)Oc1ccccc1)=C1\C=CC=CN1	57	-46	95	nt	142*	1.9
CCN1C(=O)/C(=C/C=C2\C=CN(CC)c3ccccc32)SC1=S	98	0	102	nt	100	0.99
O=C(CNC(=O)c1ccccc1)OCc1nc2ccccc2s1	55	-43	136*	nt	139*	0.67
Cc1ccc(-n2ncc3ccccc3c2=O)cc1Cl	97	-53	91	nt	148*	4.9*
Cc1cc(-c2ccccc2)nc(SCc2ccc(C(=O)O)cc2)n1	nt	nt	nt	25	nt	nt
O=C(/C=C/c1ccccc1)c1ccc2c(c1)OCCCCO2	147*	-44	112	nt	140*	2.6
O=C(Nc1ccc(Cl)cc1)OCc1ccccn1	71	-42	98	nt	144*	2.6
NS(=O)(=O)c1ccc(NC(=O)/C=C/c2cn(-c3ccccc3)nc2-c2cccc(Cl)c2)cc1	-6	-10	93	nt	108	1
O=C(Nc1ccc(SC(F)F)cc1)c1ccc(F)cc1	107	-39	84	-7	137*	4.7*
COc1ccc(OC)c(C2=NOC(C(=O)NCc3cccs3)C2)c1 (stereo not given)	-9	4	104	-14	97	1.1
CC1(C)CC(=O)C=C(NCCc2c[nH]c3ccccc23)C1	nt	nt	nt	14	nt	nt
COC(=O)c1ccccc1NC(=O)c1c(O)c2c([nH]c1=O)CCCC2	17	-9	92	nt	106	1.2
O=C(/C=C/c1ccco1)c1ccc(O)cc1	79	2	97	nt	99	3.3*
C/C(=N\NC(=O)c1c[nH]c2ccccc12)c1ccc2c(c1)OCO2	10	-39	100	-13	135*	0.84
N#CN(Cc1ccccc1)Cc1ccccc1	nt	nt	nt	14	nt	nt
Cc1ccc(-c2cc3ncc(C#N)c(N)n3n2)cc1	76	-37	91	-8	130*	1
C/C(=N\NC(=O)c1ccc(CN2CCOCC2)cc1)c1ccc(NC(=O)c2ccccc2)cc1	74	-37	96	-5	131*	1.5
COc1ccc(NC(=O)c2cccc(OC(F)F)c2)cc1Cl	116	-14	94	nt	113	2.7
O=c1cnc2cc([N+](=O)[O-])ccc2[nH]1	0	-4	105	6	102	1
O=C(Cc1cccs1)N/N=C/C(Br)=C/c1ccccc1	74	-53	107	-13	148*	1.4
O=C(Nc1ccc(F)c(F)c1)c1cnc(-c2ccccc2)nc1-c1ccccc1	-8	-5	102	29	104	1.1
Cn1c(=O)[nH]c(=O)c2c1nc(NC1CCCC1)n2Cc1ccccc1	nt	nt	nt	-6	nt	nt
CCOc1cccc(CN(C)CC2CCCN(CCc3ccc(Cl)cc3)C2)c1O (stereo not given)	nt	nt	nt	-16	nt	nt
N=c1c2ccccc2nc2n1CCCCCCCCCCC2	nt	nt	nt	-1	nt	nt
SMILES	APP 5'UTR act	STAT1 inh	STAT3 act	Pf gamet viab	STAT1 activator	NF-kB neuron act
CCCCN1C(=O)N(C)C2NC(=S)NC21 (stereo not given)	nt	nt	nt	23	nt	nt
CCC1C(=O)n2nc(-c3ccccc3)cc2N=C1C (stereo not given)	95	-41	103	17	138*	2.3
Cc1nc2sc(-c3ccccc3)cc2c(=O)[nH]1	157*	25	45	14	77	3.5*
Cc1c(Cl)cccc1NC(CC(=O)c1ccccc1)C(=O)O (stereo not given)	28	8	118	27	93	1.4
CCc1c(C)nc2cc(-c3ccc(OC)cc3)[nH]n2c1=O	112	-33	107	10	130*	2.3
CCOc1ccc2nc(N3CCC(C(=O)N4CCN(C5CCCCC5)CC4)CC3)sc2c1	12	-19	84	nt	117	1
Nc1cc(-c2ccc(Cl)cc2)nn1-c1ccccc1	88	-51	91	5	149*	2.6
CC1(C)NC(=O)N(CCOCCOc2ccccc2-c2ccccc2)C1=O	16	-4	97	-24	102	0.91
Cc1ccc(C(=O)/C=C/Nc2ccc3c(c2)OCO3)cc1	95	-28	54	-17	132*	6*
O=C(CCc1nnc(CCc2ccccc2)o1)N1CCCC1c1nccs1 (stereo not given)	1	-13	92	26	110	1.6
Cc1ccccc1CC(=O)Nc1cccnc1	nt	nt	nt	1	nt	nt
COc1ccc(NC(=O)Nc2ncccc2C)cc1	13	-40	96	-43	139*	1.9
CCn1nnnc1SCC(=O)c1ccc2c(c1)OCCO2	33	-18	89	nt	117	1.8
COc1ccc(NC(=S)Nc2ncccc2C)cc1OC	39	-36	86	-5	131*	1.9
CC(=O)c1cccc(CN(C)CC2CCCN(CCc3ccccc3C)C2)c1 (stereo not given)	nt	nt	nt	16	nt	nt
Cc1ccc2cc(C)c3nnc(SCC(=O)Nc4nc5c(s4)CCCC5)n3c2c1	8	8	97	nt	93	0.63
O=C(CC(Nc1ccc(Cl)cc1)C(=O)O)c1ccccc1 (stereo not given)	209*	-50	80	nt	147*	2.4
CCOC(=O)c1c(N/C=C(\C#N)c2nc(-c3ccc(OC(C)=O)cc3)cs2)sc2c1CCC2	nt	nt	nt	-8	nt	nt
O=C(N/N=C/C(Br)=C\c1ccccc1)c1n[nH]c2c1CCC2	-96	-32	142*	11	129*	8.3*
NS(=O)(=O)c1cccc(NC(=O)COC(=O)CCCc2c[nH]c3ccccc23)c1	-11	4	101	-21	94	1.2
Cc1cccnc1NC(=O)Nc1ccccc1	nt	nt	nt	-4	nt	nt
CC1(C)CC(=O)C(N=Nc2ccc(F)cc2)=C(O)C1	nt	nt	nt	-3	nt	nt
Cn1nnnc1SCC(=O)Nc1nc2c(s1)CCCC2	111	-46	111	nt	143*	4*
Cc1nc2ccc(NC(=O)c3ccc(Br)o3)cc2s1	100	-52	88	-8	145*	3.4*
O=S(=O)(c1ccc(Cl)cc1)c1snnc1-c1ccccc1	-96	1	84	nt	99	6.4*
SMILES	APP 5'UTR act	STAT1 inh	STAT3 act	Pf gamet viab	STAT1 activator	NF-kB neuron act
CC(C)Oc1ccc(C(CC(=O)O)n2cnnn2)cc1 (stereo not given)	1	2	98	12	98	1.1
COc1cc(/C=N/N=C(N)N)ccc1OCc1ccc(Cl)cc1	180*	0	72	-9	98	1.2
Cc1cccc(NC(=S)c2nc3ccccc3s2)c1	205*	-48	134*	-7	143*	3.9*
Cc1cc2ncc(-c3ccc(Cl)cc3)c(N)n2n1	45	-32	113	nt	129*	1.2
CCC(=O)N(Cc1c(C)nn(-c2ccccc2)c1Cl)c1ccc(Cl)cc1	-6	-2	105	-13	102	1.2
Cc1ccc(-c2ccc(C3C(C#N)=C(N)Oc4n[nH]c(C)c43)o2)cc1 (stereo not given)	-5	-19	136*	-6	117	0.8
